# Reference: ChEMBL document CHEMBL1141653, “New bis(2-aminoimidazoline) and bisguanidine DNA minor groove binders with potent in vivo antitrypanosomal and antiplasmodial activity” (J Med Chem, 2008)
# pIC50: −log10 of the molar value. Calls of active or inactive are those of the source. The calls are words filed in the database; no cut-off is given here.
# Tested on: not listed separately
# Test: Selectivity index, ratio of IC50 for rat L6 cells to IC50 for Trypanosoma brucei rhodesiense STIB900
# Assay type: functional
# Conditions: not given
# How it was run: (§1)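 Ratio of the IC₅₀ on L-6 rat skeletal myoblasts to the parasite IC₅₀. Cytotoxicity measured in RPMI 1640 with L-glutamine and 10% FBS, serial dilutions 90 to 0.123 µg/mL, duplicate. After 72 h, Alamar blue (resazurin) added for 2 h. Fluorescence read at ex 536 / em 588 nm.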
row,Compound,Ratio IC50
1,Cl.N=C(N)Nc1ccc(C2CCN(c3ccc(NC(=N)N)cc3)CC2)cc1,111
2,Cl.c1cc(C2CCN(c3ccc(NC4=NCCN4)cc3)CC2)ccc1NC1=NCCN1,3474
3,Cl.N=C(N)Nc1ccc(NC(=O)Nc2ccc(NC(=N)N)cc2)cc1,>1256
4,Cl.Cl.O=C(Nc1ccc(NC2=NCCN2)cc1)c1ccc(NC2=NCCN2)cc1,7720
5,N=C(N)Nc1ccc(N2CCN(c3ccc(NC(=N)N)cc3)CC2)cc1,172
6,c1cc(Nc2ccc(NC3=NCCN3)cc2)ccc1NC1=NCCN1,3072
7,Cl.N=C(N)Nc1ccc(NC(=S)Nc2ccc(NC(=N)N)cc2)cc1,29
8,c1cc(NC2=NCCN2)ccc1Cc1ccc(NC2=NCCN2)cc1,71
9,c1cc(NC2=NCCN2)ccc1CCc1ccc(NC2=NCCN2)cc1,646

# Tested on: Plasmodium berghei (ANKA)
# Test: Antiplasmodial activity as survival against Plasmodium berghei ANKA infection in NMRI mice (Mus musculus) assessed at 5 mg/kg intraperitoneal dose for 4 days
# Conditions: not given
row,Compound,Survival [days]
1,CCN(CC)CCCC(C)Nc1ccnc2cc(Cl)ccc12 (stereo not given) [CHLOROQUINE],9

# Tested on: Mus musculus
# Test: Toxicity in Plasmodium berghei ANKA infected NMRI mice (Mus musculus) at 50 mg/kg, intraperitoneally for 4 days
# Assay type: organism-based
# Design: dose 50 mg/kg, route intraperitoneal
# Conditions: in vivo, ip, 96 h
# How it was run: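 Toxicity recorded in the P. berghei ANKA model. Female NMRI mice (20–22 g), three per group, infected iv with 2 × 10⁷ parasitized erythrocytes. Compound in DMSO diluted 10-fold in water, dosed ip at 4, 24, 48 and 72 h post-infection. Survival followed up to 30 days after infection.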
row,Compound,Activity
1,Cl.N=C(N)Nc1ccc(C2CCN(c3ccc(NC(=N)N)cc3)CC2)cc1,Toxic
2,Cl.N=C(N)Nc1ccc(NC(=O)Nc2ccc(NC(=N)N)cc2)cc1,Toxic

# Tested on: L6
# Test: Cytotoxicity against rat L6 cells
# Assay type: cell-based
# Conditions: not given
row,Compound,pIC50
1,Cl.N=C(N)Nc1ccc(C2CCN(c3ccc(NC(=N)N)cc3)CC2)cc1,4.62
2,Cl.c1cc(C2CCN(c3ccc(NC4=NCCN4)cc3)CC2)ccc1NC1=NCCN1,3.88
3,Cl.N=C(N)Nc1ccc(NC(=O)Nc2ccc(NC(=N)N)cc2)cc1,< 3.63
4,Cl.Cl.O=C(Nc1ccc(NC2=NCCN2)cc1)c1ccc(NC2=NCCN2)cc1,3.71
5,N=C(N)Nc1ccc(N2CCN(c3ccc(NC(=N)N)cc3)CC2)cc1,4.33
6,c1cc(Nc2ccc(NC3=NCCN3)cc2)ccc1NC1=NCCN1,3.67
7,Cl.N=C(N)Nc1ccc(NC(=S)Nc2ccc(NC(=N)N)cc2)cc1,4.81
8,c1cc(NC2=NCCN2)ccc1Cc1ccc(NC2=NCCN2)cc1,4.20
9,c1cc(NC2=NCCN2)ccc1CCc1ccc(NC2=NCCN2)cc1,4.46

# Tested on: Plasmodium berghei (ANKA)
# Test: Antiplasmodial activity against parasitemia in Plasmodium berghei ANKA infected NMRI mice (Mus musculus) at 10 mg/kg intraperitoneal dose after 4 days
# Conditions: not given
row,Compound,Activity [%]
1,CCN(CC)CCCC(C)Nc1ccnc2cc(Cl)ccc12 (stereo not given) [CHLOROQUINE],99.6

# Tested on: Plasmodium berghei (ANKA)
# Test: Antiplasmodial activity as survival against Plasmodium berghei ANKA infection in NMRI mice (Mus musculus) at 10 mg/kg intraperitoneal dose for 4 days
# Conditions: not given
row,Compound,Survival [days]
1,CCN(CC)CCCC(C)Nc1ccnc2cc(Cl)ccc12 (stereo not given) [CHLOROQUINE],20

# Tested on: Plasmodium falciparum
# Test: Antiplasmodial activity against Plasmodium falciparum K1 in [3H]hypoxanthine incorporation assay
# Assay type: functional, organism-based
# Conditions: K1, 72 h
# How it was run: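 K1 erythrocytic stages in RPMI 1640 without hypoxanthine with AlbuMax, human A⁺ red cells at 2.5% hematocrit, 0.3% parasitemia. Compounds taken from 10 mg/mL DMSO stock, tested as serial doubling dilutions at 37 °C in 4% CO₂/3% O₂/93% N₂. After 48 h, ³H-hypoxanthine (0.5 µCi) added for 24 h more; incorporation by scintillation counting. IC₅₀ from sigmoidal curves.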
row,Compound,pIC50
1,Cl.N=C(N)Nc1ccc(C2CCN(c3ccc(NC(=N)N)cc3)CC2)cc1,7.39
2,Cl.c1cc(C2CCN(c3ccc(NC4=NCCN4)cc3)CC2)ccc1NC1=NCCN1,7.96
3,Cl.N=C(N)Nc1ccc(NC(=O)Nc2ccc(NC(=N)N)cc2)cc1,7.02
4,Cl.Cl.O=C(Nc1ccc(NC2=NCCN2)cc1)c1ccc(NC2=NCCN2)cc1,7.55
5,N=C(N)Nc1ccc(N2CCN(c3ccc(NC(=N)N)cc3)CC2)cc1,7.82
6,c1cc(Nc2ccc(NC3=NCCN3)cc2)ccc1NC1=NCCN1,8.06
7,Cl.N=C(N)Nc1ccc(NC(=S)Nc2ccc(NC(=N)N)cc2)cc1,6.22
8,c1cc(NC2=NCCN2)ccc1Cc1ccc(NC2=NCCN2)cc1,7.80
9,c1cc(NC2=NCCN2)ccc1CCc1ccc(NC2=NCCN2)cc1,7.80

# Tested on: Trypanosoma brucei rhodesiense
# Test: Antitrypanosomal activity against Trypanosoma brucei rhodesiense STIB900
# Assay type: functional, organism-based
# Conditions: not given
# How it was run: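 Bloodstream forms (10⁴ per well) in MEM with 15% heat-inactivated horse serum, 25 mM HEPES, 2-mercaptoethanol, hypoxanthine. 3-fold serial dilutions from 90 to 0.123 µg/mL, in duplicate. Incubation 72 h at 37 °C, 5% CO₂. Resazurin then added for 2–4 h more. Fluorescence read at ex 536 / em 588 nm.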
row,Compound,pIC50
1,Cl.N=C(N)Nc1ccc(C2CCN(c3ccc(NC(=N)N)cc3)CC2)cc1,6.66
2,Cl.c1cc(C2CCN(c3ccc(NC4=NCCN4)cc3)CC2)ccc1NC1=NCCN1,7.42
3,Cl.N=C(N)Nc1ccc(NC(=O)Nc2ccc(NC(=N)N)cc2)cc1,6.73
4,Cl.Cl.O=C(Nc1ccc(NC2=NCCN2)cc1)c1ccc(NC2=NCCN2)cc1,7.60
5,N=C(N)Nc1ccc(N2CCN(c3ccc(NC(=N)N)cc3)CC2)cc1,6.57
6,c1cc(Nc2ccc(NC3=NCCN3)cc2)ccc1NC1=NCCN1,7.16
7,Cl.N=C(N)Nc1ccc(NC(=S)Nc2ccc(NC(=N)N)cc2)cc1,6.27
8,c1cc(NC2=NCCN2)ccc1Cc1ccc(NC2=NCCN2)cc1,6.05
9,c1cc(NC2=NCCN2)ccc1CCc1ccc(NC2=NCCN2)cc1,7.27

# Tested on: Plasmodium berghei (ANKA)
# Test: Antiplasmodial activity as survival against Plasmodium berghei ANKA infection in NMRI mice (Mus musculus) at 20 mg/kg intraperitoneal dose for 4 days
# Conditions: not given
row,Compound,Survival [days]
1,N=C(N)Nc1ccc(N2CCN(c3ccc(NC(=N)N)cc3)CC2)cc1,7
2,c1cc(Nc2ccc(NC3=NCCN3)cc2)ccc1NC1=NCCN1,7
3,c1cc(NC2=NCCN2)ccc1Cc1ccc(NC2=NCCN2)cc1,6.7

# Tested on: not listed separately
# Test: Binding affinity for DNA assessed as thermal melting temperature
# Conditions: not given
# How it was run: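 Thermal melting of poly(dA)·poly(dT): DNA at 40 µM base with compound at 12 µM (ratio 0.3) in MES 0.01 M / EDTA 0.001 M buffer, pH 6.25. A260 followed from 20 to 95 °C at 0.5 °C/min. Value is ΔTm.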
row,Compound,ΔTm [°C]
1,Cl.N=C(N)Nc1ccc(C2CCN(c3ccc(NC(=N)N)cc3)CC2)cc1,30
2,Cl.c1cc(C2CCN(c3ccc(NC4=NCCN4)cc3)CC2)ccc1NC1=NCCN1,35
3,Cl.N=C(N)Nc1ccc(NC(=O)Nc2ccc(NC(=N)N)cc2)cc1,24.1
4,Cl.Cl.O=C(Nc1ccc(NC2=NCCN2)cc1)c1ccc(NC2=NCCN2)cc1,47.1
5,N=C(N)Nc1ccc(N2CCN(c3ccc(NC(=N)N)cc3)CC2)cc1,27.8
6,c1cc(Nc2ccc(NC3=NCCN3)cc2)ccc1NC1=NCCN1,38.5
7,Cl.N=C(N)Nc1ccc(NC(=S)Nc2ccc(NC(=N)N)cc2)cc1,23
8,c1cc(NC2=NCCN2)ccc1Cc1ccc(NC2=NCCN2)cc1,18.8
9,c1cc(NC2=NCCN2)ccc1CCc1ccc(NC2=NCCN2)cc1,31.2

# Tested on: Trypanosoma brucei rhodesiense
# Test: Antitrypanosomal activity against Trypanosoma brucei rhodesiense STIB900 infected NMRI mouse assessed as survival of animals administered at 20 mg/kg, ip after 4 days
# Assay type: functional
# Conditions: route intraperitoneal
# How it was run: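 Mice infected ip with 2 × 10⁴ bloodstream forms of T. b. rhodesiense STIB900. Groups of four treated ip on days 3–6, untreated control group. Parasitemia checked every second day to day 14, then twice weekly to day 60. Deaths recorded for mean survival time. Surviving aparasitemic mice at 60 days counted as cured.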
row,Compound,Survival [days]
1,Cl.c1cc(C2CCN(c3ccc(NC4=NCCN4)cc3)CC2)ccc1NC1=NCCN1,>47.25
2,Cl.Cl.O=C(Nc1ccc(NC2=NCCN2)cc1)c1ccc(NC2=NCCN2)cc1,>60
3,c1cc(NC2=NCCN2)ccc1CCc1ccc(NC2=NCCN2)cc1,>60

# Tested on: not listed separately
# Test: Selectivity index, ratio of IC50 for rat L6 cells to IC50 for Plasmodium falciparum K1
# Assay type: functional
# Conditions: not given
# How it was run: as §1
row,Compound,Ratio IC50
1,Cl.N=C(N)Nc1ccc(C2CCN(c3ccc(NC(=N)N)cc3)CC2)cc1,585
2,Cl.c1cc(C2CCN(c3ccc(NC4=NCCN4)cc3)CC2)ccc1NC1=NCCN1,12000
3,Cl.N=C(N)Nc1ccc(NC(=O)Nc2ccc(NC(=N)N)cc2)cc1,>2547
4,Cl.Cl.O=C(Nc1ccc(NC2=NCCN2)cc1)c1ccc(NC2=NCCN2)cc1,6893
5,N=C(N)Nc1ccc(N2CCN(c3ccc(NC(=N)N)cc3)CC2)cc1,3053
6,c1cc(Nc2ccc(NC3=NCCN3)cc2)ccc1NC1=NCCN1,24000
7,Cl.N=C(N)Nc1ccc(NC(=S)Nc2ccc(NC(=N)N)cc2)cc1,26
8,c1cc(NC2=NCCN2)ccc1Cc1ccc(NC2=NCCN2)cc1,4051
9,c1cc(NC2=NCCN2)ccc1CCc1ccc(NC2=NCCN2)cc1,2181

# Tested on: Ferriprotoporphyrin IX
# Test: Inhibition of ferriprotoporphyrin 9 biomineralization at 1 mg/ml
# Assay type: functional
# Conditions: not given
# How it was run: (§2)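 β-Hematin formation: hemin chloride (0.5 mg/mL in DMSO) with 0.5 M sodium acetate pH 4.4 and drug dilutions, 37 °C for 18–24 h. Pellet washed with DMSO, dissolved in 0.1 N NaOH, A405 read. Percent inhibition relative to solvent control. IC₅₀ derived, or percent inhibition at 1 mg/mL (highest concentration) given when no IC₅₀.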
row,Compound,inhibition [%]
1,Cl.N=C(N)Nc1ccc(C2CCN(c3ccc(NC(=N)N)cc3)CC2)cc1,0
2,Cl.c1cc(C2CCN(c3ccc(NC4=NCCN4)cc3)CC2)ccc1NC1=NCCN1,0
3,Cl.N=C(N)Nc1ccc(NC(=O)Nc2ccc(NC(=N)N)cc2)cc1,0
4,N=C(N)Nc1ccc(N2CCN(c3ccc(NC(=N)N)cc3)CC2)cc1,0
5,c1cc(NC2=NCCN2)ccc1CCc1ccc(NC2=NCCN2)cc1,0

# Tested on: Ferriprotoporphyrin IX
# Test: Inhibition of ferriprotoporphyrin 9 biomineralization
# Assay type: functional
# Conditions: not given
# How it was run: as §2
row,Compound,pIC50
1,Cl.Cl.O=C(Nc1ccc(NC2=NCCN2)cc1)c1ccc(NC2=NCCN2)cc1,3.15
2,c1cc(Nc2ccc(NC3=NCCN3)cc2)ccc1NC1=NCCN1,3.37
3,Cl.N=C(N)Nc1ccc(NC(=S)Nc2ccc(NC(=N)N)cc2)cc1,3.16
4,CCN(CC)CCCC(C)Nc1ccnc2cc(Cl)ccc12 (stereo not given) [CHLOROQUINE],4.75

# Tested on: Trypanosoma brucei rhodesiense
# Test: Antitrypanosomal activity against Trypanosoma brucei rhodesiense STIB900 infected NMRI mouse assessed as number of cured animals at 20 mg/kg, ip after 4 days
# Assay type: functional, organism-based
# Design: dose 20 mg/kg
# Conditions: not given
# How it was run: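 Mice infected ip with 2 × 10⁴ STIB900 bloodstream forms. Groups of four treated ip on days 3–6, with an untreated control group. Parasitemia checked every second day to day 14, then twice weekly to day 60. Mice surviving and aparasitemic at 60 days counted as cured.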
row,Compound,Activity
1,Cl.Cl.O=C(Nc1ccc(NC2=NCCN2)cc1)c1ccc(NC2=NCCN2)cc1,Active
2,c1cc(NC2=NCCN2)ccc1CCc1ccc(NC2=NCCN2)cc1,Active

# Tested on: Plasmodium berghei (ANKA)
# Test: Antiplasmodial activity against parasitemia in Plasmodium berghei ANKA infected NMRI mice (Mus musculus) at 5 mg/kg intraperitoneal dose after 4 days
# Conditions: not given
row,Compound,Activity [%]
1,CCN(CC)CCCC(C)Nc1ccnc2cc(Cl)ccc12 (stereo not given) [CHLOROQUINE],99.6

# Tested on: Plasmodium berghei (ANKA)
# Test: Antiplasmodial activity against parasitemia in Plasmodium berghei ANKA infected NMRI mice (Mus musculus) at 20 mg/kg intraperitoneal dose after 4 days
# Conditions: not given
row,Compound,Activity [%]
1,N=C(N)Nc1ccc(N2CCN(c3ccc(NC(=N)N)cc3)CC2)cc1,42.48
2,c1cc(Nc2ccc(NC3=NCCN3)cc2)ccc1NC1=NCCN1,65.51
3,c1cc(NC2=NCCN2)ccc1Cc1ccc(NC2=NCCN2)cc1,8.9
